Values joined by “and” are separate entries in the source; they are usually repeats but may differ in a detail not shown here. Equal values may be shown once.
Tests used:
U2OS = test: Multiplex assay against U2OS; assay type: toxicity, cell-based; conditions: human
Summary of the method: (§1)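 On a CQ1 microscope at 37°C and 5% CO2, live cells were imaged after compound addition. They had been stained at seeding with Hoechst33342, BioTracker Green Microtubule Cytoskeleton Dye, MitoTracker Red and Annexin V Alexa Fluor 680. CellPathfinder machine-learning gating assigned cells to Hoechst high-intensity objects or normal cells, normal cells to healthy, pyknosed or fragmented nuclei, and pyknosed cells to mitotic or apoptotic. Tubulin, mitochondrial-mass and membrane-permeability phenotypes are per cents of healthy-nucleus cells.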

HEK-293T = test: Multiplex assay against HEK293T; assay type: toxicity, cell-based; conditions: human; summary of the method: as §1
[1] = 12 h, 1 µM, compound concentration 1 uM
[2] = 12 h, 10 µM, compound concentration 10 uM
[3] = 24 h, 1 µM, compound concentration 1 uM
[4] = 24 h, 10 µM, compound concentration 10 uM
[5] = 48 h, 1 µM, compound concentration 1 uM
[6] = 48 h, 10 µM, compound concentration 10 uM

SMILES: CN(C)C(=O)Cn1cc(-c2ccc(-c3nnc4ccccn34)cc2)cn1
- Population Apoptotic (%) (U2OS; [1]): 90%
- Population Fragmented Nuclei (%) (U2OS; [1]): 25% and 22%
- Population Healthy Nuclei (%) (U2OS; [1]): 66% and 68%
- Population Hoechst High Intensity Objects (%) (U2OS; [1]): 1% and 0%
- Population Membrane Permeable-Phenotype (%) (U2OS; [1]): 6% and 3%
- Population Mitochondria Different-Phenotype (%) (U2OS; [1]): 1% and 6%
- Population Mitotic Cells (%) (U2OS; [1]): 9%
- Population Normal (%) (U2OS; [1]): 98% and 99%
- Population Pyknosed Nuclei (%) (U2OS; [1]): 8% and 9%
- Population Tubulin-Different-Phenotype (%) (U2OS; [1]): 3% and 4%
- Total Cell Count (U2OS; [1]): 251 and 123
- Population Apoptotic (%) (U2OS; [2]): 95% and 90%
- Population Fragmented Nuclei (%) (U2OS; [2]): 26% and 11%
- Population Healthy Nuclei (%) (U2OS; [2]): 65% and 81%
- Population Hoechst High Intensity Objects (%) (U2OS; [2]): 1%
- Population Membrane Permeable-Phenotype (%) (U2OS; [2]): 4%
- Population Mitochondria Different-Phenotype (%) (U2OS; [2]): 1% and 0%
- Population Mitotic Cells (%) (U2OS; [2]): 4% and 10%
- Population Normal (%) (U2OS; [2]): 98%
- Population Pyknosed Nuclei (%) (U2OS; [2]): 7%
- Population Tubulin-Different-Phenotype (%) (U2OS; [2]): 3%
- Total Cell Count (U2OS; [2]): 298 and 140
- Population Apoptotic (%) (U2OS; [3]): 94% and 100%
- Population Fragmented Nuclei (%) (U2OS; [3]): 22% and 17%
- Population Healthy Nuclei (%) (U2OS; [3]): 71% and 74%
- Population Hoechst High Intensity Objects (%) (U2OS; [3]): 0%
- Population Membrane Permeable-Phenotype (%) (U2OS; [3]): 4% and 7%
- Population Mitochondria Different-Phenotype (%) (U2OS; [3]): 2% and 7%
- Population Mitotic Cells (%) (U2OS; [3]): 5% and 0%
- Population Normal (%) (U2OS; [3]): 99% and 100%
- Population Pyknosed Nuclei (%) (U2OS; [3]): 5% and 8%
- Population Tubulin-Different-Phenotype (%) (U2OS; [3]): 1% and 4%
- Total Cell Count (U2OS; [3]): 315 and 131
- Population Apoptotic (%) (U2OS; [4]): 86% and 87%
- Population Fragmented Nuclei (%) (U2OS; [4]): 22% and 10%
- Population Healthy Nuclei (%) (U2OS; [4]): 66% and 85%
- Population Hoechst High Intensity Objects (%) (U2OS; [4]): 2% and 1%
- Population Membrane Permeable-Phenotype (%) (U2OS; [4]): 4% and 7%
- Population Mitochondria Different-Phenotype (%) (U2OS; [4]): 1%
- Population Mitotic Cells (%) (U2OS; [4]): 13% and 12%
- Population Normal (%) (U2OS; [4]): 97% and 98%
- Population Pyknosed Nuclei (%) (U2OS; [4]): 11% and 4%
- Population Tubulin-Different-Phenotype (%) (U2OS; [4]): 2% and 3%
- Total Cell Count (U2OS; [4]): 333 and 180
- Population Apoptotic (%) (U2OS; [5]): 87% and 93%
- Population Fragmented Nuclei (%) (U2OS; [5]): 16% and 11%
- Population Healthy Nuclei (%) (U2OS; [5]): 75% and 67%
- Population Hoechst High Intensity Objects (%) (U2OS; [5]): 2%
- Population Membrane Permeable-Phenotype (%) (U2OS; [5]): 4% and 7%
- Population Mitochondria Different-Phenotype (%) (U2OS; [5]): 2% and 3%
- Population Mitotic Cells (%) (U2OS; [5]): 12% and 6%
- Population Normal (%) (U2OS; [5]): 97%
- Population Pyknosed Nuclei (%) (U2OS; [5]): 7% and 20%
- Population Tubulin-Different-Phenotype (%) (U2OS; [5]): 1% and 3%
- Total Cell Count (U2OS; [5]): 426 and 158
- Population Apoptotic (%) (U2OS; [6]): 95% and 85%
- Population Fragmented Nuclei (%) (U2OS; [6]): 21% and 8%
- Population Healthy Nuclei (%) (U2OS; [6]): 67% and 81%
- Population Hoechst High Intensity Objects (%) (U2OS; [6]): 3% and 2%
- Population Membrane Permeable-Phenotype (%) (U2OS; [6]): 8% and 6%
- Population Mitochondria Different-Phenotype (%) (U2OS; [6]): 4% and 2%
- Population Mitotic Cells (%) (U2OS; [6]): 4% and 14%
- Population Normal (%) (U2OS; [6]): 96% and 97%
- Population Pyknosed Nuclei (%) (U2OS; [6]): 11% and 9%
- Population Tubulin-Different-Phenotype (%) (U2OS; [6]): 4% and 2%
- Total Cell Count (U2OS; [6]): 418 and 284
- Population Apoptotic (%) (HEK-293T; [1]): 31% and 43%
- Population Fragmented Nuclei (%) (HEK-293T; [1]): 7%
- Population Healthy Nuclei (%) (HEK-293T; [1]): 80% and 79%
- Population Hoechst High Intensity Objects (%) (HEK-293T; [1]): 9% and 10%
- Population Membrane Permeable-Phenotype (%) (HEK-293T; [1]): 0%
- Population Mitochondria Different-Phenotype (%) (HEK-293T; [1]): 40% and 59%
- Population Mitotic Cells (%) (HEK-293T; [1]): 68% and 56%
- Population Normal (%) (HEK-293T; [1]): 90% and 89%
- Population Pyknosed Nuclei (%) (HEK-293T; [1]): 11% and 12%
- Population Tubulin-Different-Phenotype (%) (HEK-293T; [1]): 32% and 27%
- Total Cell Count (HEK-293T; [1]): 432 and 337
- Population Apoptotic (%) (HEK-293T; [2]): 32% and 51%
- Population Fragmented Nuclei (%) (HEK-293T; [2]): 9% and 7%
- Population Healthy Nuclei (%) (HEK-293T; [2]): 76% and 80%
- Population Hoechst High Intensity Objects (%) (HEK-293T; [2]): 7% and 8%
- Population Membrane Permeable-Phenotype (%) (HEK-293T; [2]): 0%
- Population Mitochondria Different-Phenotype (%) (HEK-293T; [2]): 61% and 55%
- Population Mitotic Cells (%) (HEK-293T; [2]): 67% and 48%
- Population Normal (%) (HEK-293T; [2]): 92% and 91%
- Population Pyknosed Nuclei (%) (HEK-293T; [2]): 14% and 12%
- Population Tubulin-Different-Phenotype (%) (HEK-293T; [2]): 42% and 18%
- Total Cell Count (HEK-293T; [2]): 427 and 356
- Population Apoptotic (%) (HEK-293T; [3]): 27% and 46%
- Population Fragmented Nuclei (%) (HEK-293T; [3]): 10% and 9%
- Population Healthy Nuclei (%) (HEK-293T; [3]): 77% and 82%
- Population Hoechst High Intensity Objects (%) (HEK-293T; [3]): 6% and 7%
- Population Membrane Permeable-Phenotype (%) (HEK-293T; [3]): 0%
- Population Mitochondria Different-Phenotype (%) (HEK-293T; [3]): 28% and 44%
- Population Mitotic Cells (%) (HEK-293T; [3]): 72% and 53%
- Population Normal (%) (HEK-293T; [3]): 93% and 92%
- Population Pyknosed Nuclei (%) (HEK-293T; [3]): 12% and 7%
- Population Tubulin-Different-Phenotype (%) (HEK-293T; [3]): 22% and 18%

Reference: ChEMBL document CHEMBL5724801, “EUbOPEN Chemogenomics Library - Multiplex” (2024)
